pIC50: −log10 of the molar value.
Legend:
[1] = target: Phosphatidylinositol 4,5-bisphosphate 3-kinase catalytic subunit alpha isoform (Homo sapiens, UniProt P42336); test: Inhibition of PI3K-alpha (unknown origin) using PIP2 as substrate incubated for 1 hr by Kinase-Glo luminescent kinase assay
[2] = Antiproliferative activity against human UACC62 cells incubated for 48 hrs by sulforhodamine B assay; type: functional; settings: UACC-62, 48 h
[3] = Antiproliferative activity against human HCC2998 cells incubated for 48 hrs by sulforhodamine B assay; type: functional; settings: HCC 2998, 48 h
Procedure, shortened: (§1)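 Run externally by the US National Cancer Institute as part of its 60 human cancer cell line cytotoxicity screen (NCI-60).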

[4] = Antiproliferative activity against human COLO205 cells incubated for 48 hrs by sulforhodamine B assay; type: functional; settings: COLO 205, 48 h; procedure, shortened: as §1
[5] = Antiproliferative activity against human SF539 cells incubated for 48 hrs by sulforhodamine B assay; type: functional; settings: SF-539, 48 h; procedure, shortened: as §1
Mus musculus = test: Toxicity in BALB/C nude mouse xenografted with human Bel7404 cells assessed as reduction in body weight at 30 mg/kg, po qd for 14 consecutive days; type: organism-based; settings: in vivo
Procedure, shortened: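 Male BALB/C nude mice were implanted with BEL-7404 cells. When tumors reached 100–300 mm³ (after 12 days), mice were randomized to 6 per treatment group and 8 controls. The drug, suspended in 5% polysorbate 80 in water, was given orally once daily for 14 days from day 13. Body weight and mortality were tracked during dosing, and mice were sacrificed on day 29.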

[6] = Antiproliferative activity against human Caki1 cells incubated for 48 hrs by sulforhodamine B assay; type: functional; settings: CAKI-1, 48 h; procedure, shortened: as §1
[7] = Antiproliferative activity against human OVCAR4 cells incubated for 48 hrs by sulforhodamine B assay; type: functional; settings: OVCAR-4, 48 h; procedure, shortened: as §1
A549 = test: Inhibition of insulin-stimulated PI3K in human A549 cells assessed as suppression of AKT phosphorylation at Ser473 after 30 mins by Western blot analysis; type: cell-based
Procedure, shortened: (§2)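 A549 cells were insulin-stimulated for 2 h, then exposed to four compound concentrations for 30 min. Lysis was in ice-cold RIPA buffer, protein was quantified by BCA, and lysates were run on 10% SDS-PAGE and transferred to nitrocellulose. Detection was by infrared imaging, with β-actin as loading control.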

[8] = target: Phosphatidylinositol 4,5-bisphosphate 3-kinase catalytic subunit delta isoform (Homo sapiens, UniProt O00329); test: Inhibition of PI3K-delta (unknown origin) using PIP2 as substrate incubated for 1 hr by Kinase-Glo luminescent kinase assay
[9] = Cytotoxicity against human HCT116 cells after 72 hrs by MTT assay; type: functional, cell-based; settings: HCT-116, 72 h
Procedure, shortened: (§3)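 Log-phase cells at 40,000–50,000 cells/mL in DMEM with 10% FBS and antibiotics were seeded and cultured overnight at 37 °C, 5% CO₂. Compounds were diluted in DMSO/PBS from 10^-4 to 10^-9 M and applied for 72 h. MTT (5 mg/mL stock) was then added for 4 h and absorbance read at 570 nm. IC50 came from nonlinear regression on triplicate wells, averaged.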

[10] = Antiproliferative activity against human SF268 cells incubated for 48 hrs by sulforhodamine B assay; type: functional; settings: SF-268, 48 h; procedure, shortened: as §1
[11] = target: Phosphatidylinositol 4,5-bisphosphate 3-kinase catalytic subunit beta isoform (Homo sapiens, UniProt P42338); test: Inhibition of PI3K-beta (unknown origin) after 40 mins by ADP-Glo luminescent kinase assay
Procedure, shortened: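 ADP-Glo reagent stopped the reaction (40 min), then detection reagent was added (60 min) and luminescence read. Percent inhibition was derived from RLU.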

[12] = Antiproliferative activity against human SNB75 cells incubated for 48 hrs by sulforhodamine B assay; type: functional; settings: SNB-75, 48 h; procedure, shortened: as §1
[13] = Antiproliferative activity against human HCT15 cells incubated for 48 hrs by sulforhodamine B assay; type: functional; settings: HCT-15, 48 h; procedure, shortened: as §1
[14] = Antiproliferative activity against human HCT116 cells incubated for 48 hrs by sulforhodamine B assay; type: functional; settings: HCT-116, 48 h; procedure, shortened: as §1
SN12C = test: Antiproliferative activity against human SN12C cells incubated for 48 hrs by sulforhodamine B assay; type: functional; procedure, shortened: as §1
[15] = target: T1, Phosphatidylinositol 4,5-bisphosphate 3-kinase catalytic subunit gamma isoform (Homo sapiens, UniProt P48736); test: Inhibition of PI3K-gamma (unknown origin) at 10 nM after 40 mins by ADP-Glo luminescent kinase assay
Procedure, shortened: (§4)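 Final enzyme was PI3Kβ 4.8 nM and PI3Kγ 7.6 nM. ADP-Glo reagent stopped the reaction (40 min), then detection reagent was added (60 min) and luminescence read. Percent inhibition was derived from RLU.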
Target sequence in this assay (P48736 whole entry, looked up, canonical isoform): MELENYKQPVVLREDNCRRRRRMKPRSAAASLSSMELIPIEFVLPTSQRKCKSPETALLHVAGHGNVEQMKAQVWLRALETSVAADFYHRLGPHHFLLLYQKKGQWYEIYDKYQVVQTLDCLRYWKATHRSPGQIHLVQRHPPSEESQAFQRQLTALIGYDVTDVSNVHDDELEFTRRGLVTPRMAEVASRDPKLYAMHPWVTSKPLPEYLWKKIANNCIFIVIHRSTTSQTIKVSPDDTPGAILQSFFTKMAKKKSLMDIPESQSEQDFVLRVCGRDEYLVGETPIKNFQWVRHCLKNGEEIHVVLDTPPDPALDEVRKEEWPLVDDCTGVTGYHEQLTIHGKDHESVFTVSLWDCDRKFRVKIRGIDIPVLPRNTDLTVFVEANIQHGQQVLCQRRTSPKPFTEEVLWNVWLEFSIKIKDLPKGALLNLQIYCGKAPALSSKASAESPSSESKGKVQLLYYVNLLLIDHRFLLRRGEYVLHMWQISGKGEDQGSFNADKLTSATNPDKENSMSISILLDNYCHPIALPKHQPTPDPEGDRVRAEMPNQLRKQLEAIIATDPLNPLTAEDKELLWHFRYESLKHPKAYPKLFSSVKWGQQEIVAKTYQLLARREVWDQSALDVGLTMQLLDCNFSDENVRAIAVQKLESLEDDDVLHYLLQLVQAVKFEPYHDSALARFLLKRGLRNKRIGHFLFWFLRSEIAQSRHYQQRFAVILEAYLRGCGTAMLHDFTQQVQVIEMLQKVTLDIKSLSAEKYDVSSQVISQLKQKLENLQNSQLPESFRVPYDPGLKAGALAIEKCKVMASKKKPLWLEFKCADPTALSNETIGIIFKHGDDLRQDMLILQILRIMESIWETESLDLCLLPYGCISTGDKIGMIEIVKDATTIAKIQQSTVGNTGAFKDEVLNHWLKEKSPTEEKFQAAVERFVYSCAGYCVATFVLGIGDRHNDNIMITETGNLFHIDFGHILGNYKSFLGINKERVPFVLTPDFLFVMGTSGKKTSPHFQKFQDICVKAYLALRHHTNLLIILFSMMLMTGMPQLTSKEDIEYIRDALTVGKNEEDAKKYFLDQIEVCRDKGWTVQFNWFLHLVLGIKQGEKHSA

[16] = target: T1, Phosphatidylinositol 4,5-bisphosphate 3-kinase catalytic subunit gamma isoform; test: Inhibition of PI3K-gamma (unknown origin) after 40 mins by ADP-Glo luminescent kinase assay; procedure, shortened: as §4
Target sequence in this assay (P48736 whole entry, canonical isoform): as the sequence (P48736 whole entry, looked up, canonical isoform) above

[17] = target: Serine/threonine-protein kinase mTOR (Homo sapiens, UniProt P42345); test: Inhibition of insulin-stimulated mTOR phosphorylation in human A549 cells after 30 mins by Western blot analysis; type: cell-based; procedure, shortened: as §2
MDA-MB-231 [18] = test: Antiproliferative activity against human MDA-MB-231 cells incubated for 48 hrs by sulforhodamine B assay; type: functional; settings: MDA-MB-231, 48 h; procedure, shortened: as §1
[19] = Antiproliferative activity against human DU145 cells incubated for 48 hrs by sulforhodamine B assay; type: functional; settings: DU-145, 48 h; procedure, shortened: as §1
NCI-H23 = test: Antiproliferative activity against human NCI-H23 cells incubated for 48 hrs by sulforhodamine B assay; type: functional; settings: NCI-H23, 48 h; procedure, shortened: as §1
[20] = Antiproliferative activity against human RPMI8226 cells incubated for 48 hrs by sulforhodamine B assay; type: functional; settings: RPMI-8226, 48 h
MDA-MB-231 [21] = test: Cytotoxicity against human MDA-MB-231 cells after 72 hrs by MTT assay; type: functional, cell-based; settings: MDA-MB-231, 72 h; procedure, shortened: as §3
[22] = Antiproliferative activity against human OVCAR5 cells incubated for 48 hrs by sulforhodamine B assay; type: functional; settings: OVCAR-5, 48 h; procedure, shortened: as §1
[23] = Antiproliferative activity against human SF295 cells incubated for 48 hrs by sulforhodamine B assay; type: functional; settings: SF-295, 48 h; procedure, shortened: as §1
[24] = read-out: pLC50 (the source's name) (converted)

Phosphatidylinositol 4,5-bisphosphate 3-kinase catalytic subunit alpha isoform, sequence (P42336 whole entry, canonical isoform): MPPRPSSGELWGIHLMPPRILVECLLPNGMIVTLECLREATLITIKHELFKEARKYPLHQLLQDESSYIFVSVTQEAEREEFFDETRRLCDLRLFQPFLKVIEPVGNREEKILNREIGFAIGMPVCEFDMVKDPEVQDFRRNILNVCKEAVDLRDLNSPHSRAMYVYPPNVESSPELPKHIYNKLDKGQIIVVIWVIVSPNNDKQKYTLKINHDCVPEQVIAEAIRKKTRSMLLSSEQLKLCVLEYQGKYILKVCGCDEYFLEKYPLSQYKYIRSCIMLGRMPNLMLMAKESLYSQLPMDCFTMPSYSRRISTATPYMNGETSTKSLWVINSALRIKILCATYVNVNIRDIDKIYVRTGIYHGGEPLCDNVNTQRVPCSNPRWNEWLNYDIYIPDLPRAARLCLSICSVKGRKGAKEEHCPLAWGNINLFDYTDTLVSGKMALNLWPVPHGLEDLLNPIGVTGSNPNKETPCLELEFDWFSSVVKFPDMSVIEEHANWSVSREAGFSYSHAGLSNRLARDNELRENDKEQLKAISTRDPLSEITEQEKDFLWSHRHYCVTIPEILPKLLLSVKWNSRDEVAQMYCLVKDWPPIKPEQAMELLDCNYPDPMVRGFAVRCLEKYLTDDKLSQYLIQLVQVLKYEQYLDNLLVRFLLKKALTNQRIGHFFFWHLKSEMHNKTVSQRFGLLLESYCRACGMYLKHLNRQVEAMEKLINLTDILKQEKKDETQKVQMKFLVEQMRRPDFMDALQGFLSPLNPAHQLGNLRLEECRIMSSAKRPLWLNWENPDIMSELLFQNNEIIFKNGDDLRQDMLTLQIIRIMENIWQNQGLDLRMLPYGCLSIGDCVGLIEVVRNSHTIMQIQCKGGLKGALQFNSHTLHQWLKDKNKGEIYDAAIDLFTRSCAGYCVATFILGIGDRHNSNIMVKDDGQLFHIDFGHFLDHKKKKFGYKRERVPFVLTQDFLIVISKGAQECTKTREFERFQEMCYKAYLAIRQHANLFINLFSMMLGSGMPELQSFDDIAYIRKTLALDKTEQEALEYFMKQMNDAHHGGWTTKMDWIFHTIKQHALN
Phosphatidylinositol 4,5-bisphosphate 3-kinase catalytic subunit delta isoform, sequence (O00329 whole entry, canonical isoform): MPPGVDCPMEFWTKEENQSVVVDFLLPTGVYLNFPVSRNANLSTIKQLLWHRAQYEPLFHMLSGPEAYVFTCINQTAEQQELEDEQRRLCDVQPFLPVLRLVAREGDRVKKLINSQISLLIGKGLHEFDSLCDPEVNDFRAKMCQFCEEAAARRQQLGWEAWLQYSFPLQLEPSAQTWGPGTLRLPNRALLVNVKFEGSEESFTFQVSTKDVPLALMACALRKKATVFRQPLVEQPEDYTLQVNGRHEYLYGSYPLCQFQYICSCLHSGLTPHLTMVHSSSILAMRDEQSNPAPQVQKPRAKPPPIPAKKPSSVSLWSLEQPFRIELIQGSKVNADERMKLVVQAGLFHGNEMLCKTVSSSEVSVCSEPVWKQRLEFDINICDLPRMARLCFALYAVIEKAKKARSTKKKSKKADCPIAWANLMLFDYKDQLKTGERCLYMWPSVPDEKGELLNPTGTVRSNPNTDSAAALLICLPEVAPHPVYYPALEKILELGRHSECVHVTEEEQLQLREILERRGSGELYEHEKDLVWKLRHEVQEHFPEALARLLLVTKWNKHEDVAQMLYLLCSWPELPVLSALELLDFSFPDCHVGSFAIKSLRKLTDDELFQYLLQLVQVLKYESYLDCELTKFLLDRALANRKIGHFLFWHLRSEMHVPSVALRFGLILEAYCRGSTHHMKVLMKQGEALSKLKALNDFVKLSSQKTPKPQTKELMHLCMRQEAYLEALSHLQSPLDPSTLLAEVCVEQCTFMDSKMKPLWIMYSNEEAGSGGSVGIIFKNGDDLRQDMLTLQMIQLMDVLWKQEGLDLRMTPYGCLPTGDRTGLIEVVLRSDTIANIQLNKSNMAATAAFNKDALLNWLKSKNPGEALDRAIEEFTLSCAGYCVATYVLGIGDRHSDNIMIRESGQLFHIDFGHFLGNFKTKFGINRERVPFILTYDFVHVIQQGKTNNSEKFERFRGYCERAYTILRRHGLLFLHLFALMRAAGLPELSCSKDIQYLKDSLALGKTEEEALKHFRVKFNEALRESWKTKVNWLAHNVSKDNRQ
Phosphatidylinositol 4,5-bisphosphate 3-kinase catalytic subunit beta isoform, sequence (P42338 whole entry, canonical isoform): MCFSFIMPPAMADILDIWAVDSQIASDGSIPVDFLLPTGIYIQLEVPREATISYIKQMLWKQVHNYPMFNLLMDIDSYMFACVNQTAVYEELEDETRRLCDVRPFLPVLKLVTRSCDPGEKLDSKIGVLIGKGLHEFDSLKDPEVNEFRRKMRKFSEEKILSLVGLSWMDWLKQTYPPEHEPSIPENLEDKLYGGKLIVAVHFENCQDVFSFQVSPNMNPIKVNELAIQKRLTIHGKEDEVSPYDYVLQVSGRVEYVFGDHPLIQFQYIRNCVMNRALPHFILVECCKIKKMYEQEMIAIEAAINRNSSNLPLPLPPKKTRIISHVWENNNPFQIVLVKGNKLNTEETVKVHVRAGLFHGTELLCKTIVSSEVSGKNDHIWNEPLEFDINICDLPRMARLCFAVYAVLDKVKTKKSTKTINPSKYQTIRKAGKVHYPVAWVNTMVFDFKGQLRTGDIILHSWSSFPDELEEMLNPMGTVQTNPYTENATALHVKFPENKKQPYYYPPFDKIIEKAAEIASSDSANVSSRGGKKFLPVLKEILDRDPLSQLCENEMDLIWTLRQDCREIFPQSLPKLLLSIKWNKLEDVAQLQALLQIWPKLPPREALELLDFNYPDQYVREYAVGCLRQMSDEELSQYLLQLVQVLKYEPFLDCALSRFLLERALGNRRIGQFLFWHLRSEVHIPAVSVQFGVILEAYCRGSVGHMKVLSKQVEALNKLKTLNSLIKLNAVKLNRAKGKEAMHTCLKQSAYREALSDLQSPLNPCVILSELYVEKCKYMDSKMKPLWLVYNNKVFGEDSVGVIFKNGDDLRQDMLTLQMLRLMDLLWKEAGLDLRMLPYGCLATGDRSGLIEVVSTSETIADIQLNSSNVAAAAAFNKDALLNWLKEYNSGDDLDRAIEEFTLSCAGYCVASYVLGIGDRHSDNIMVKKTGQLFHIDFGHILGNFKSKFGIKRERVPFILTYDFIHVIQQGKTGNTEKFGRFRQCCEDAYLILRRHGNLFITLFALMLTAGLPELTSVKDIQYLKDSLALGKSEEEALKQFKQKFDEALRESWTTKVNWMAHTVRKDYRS

Structure (SMILES): COc1ncc(-c2ccc3nccc(C#CCN4CCN(S(C)(=O)=O)CC4)c3c2)cc1NS(=O)(=O)c1ccc(F)cc1F
- pIC50 [1]: 8.70
- GI50 [2]: 0.0331 µM
- CC50 [2, 24]: 3.24 µM
- TGI ([2]; read-out: pTGI (converted)): 0.282 µM
- GI50 [3]: 0.0617 µM
- CC50 [3, 24]: 3.98 µM
- TGI ([3]; read-out: pTGI (converted)): 1.12 µM
- GI50 [4]: 0.0427 µM
- CC50 [4, 24]: 7.24 µM
- TGI ([4]; read-out: pTGI (converted)): 1.12 µM
- GI50 [5]: 0.055 µM
- CC50 [5, 24]: 2.69 µM
- TGI ([5]; read-out: pTGI (converted)): 0.363 µM
- Activity (Mus musculus): Non-toxic
- GI50 [6]: 0.155 µM
- CC50 [6, 24]: 40.7 µM
- TGI ([6]; read-out: pTGI (converted)): 13.8 µM
- GI50 [7]: 0.257 µM
- CC50 [7, 24]: 46.8 µM
- TGI ([7]; read-out: pTGI (converted)): 11.5 µM
- inhibition (A549): Dose-dependent effect
- pIC50 [8]: 7.85
- pIC50 [9]: 6.03
- GI50 [10]: 0.11 µM
- CC50 [10, 24]: 25.1 µM
- TGI ([10]; read-out: pTGI (converted)): 2.88 µM
- pIC50 [11]: 8.03
- GI50 [12]: 0.0107 µM
- CC50 [12, 24]: 28.8 µM
- TGI ([12]; read-out: pTGI (converted)): 0.151 µM
- GI50 [13]: 0.055 µM
- CC50 [13, 24]: 6.61 µM
- TGI ([13]; read-out: pTGI (converted)): 1.35 µM
- GI50 [14]: 0.138 µM
- CC50 [14, 24]: 5.75 µM
- TGI ([14]; read-out: pTGI (converted)): 1.66 µM
- GI50 (SN12C): 0.102 µM
- CC50 (SN12C; [24]): > 100 µM
- TGI (SN12C; read-out: pTGI (converted)): 12.3 µM
- inhibition [15]: 95%
- pIC50 [16]: 8.57
- inhibition [17]: Dose-dependent effect
- GI50 (MDA-MB-231 [18]): 0.437 µM
- CC50 (MDA-MB-231 [18]; [24]): 72.4 µM
- TGI (MDA-MB-231 [18]; read-out: pTGI (converted)): 19.5 µM
- GI50 [19]: 0.1 µM
- CC50 [19, 24]: 41.7 µM
- TGI ([19]; read-out: pTGI (converted)): 12.9 µM
- GI50 (NCI-H23): 0.295 µM
- CC50 (NCI-H23; [24]): 20 µM
- TGI (NCI-H23; read-out: pTGI (converted)): 2.69 µM
- GI50 [20]: 0.263 µM
- TGI ([20]; read-out: pTGI (converted)): 1.45 µM
- pIC50 (MDA-MB-231 [21]): 5.84
- GI50 [22]: 0.0372 µM
- CC50 [22, 24]: 60.3 µM
- TGI ([22]; read-out: pTGI (converted)): 16.2 µM
- GI50 [23]: 0.0741 µM
- CC50 [23, 24]: 29.5 µM
- TGI ([23]; read-out: pTGI (converted)): 1 µM

From ChEMBL document CHEMBL3763019, “Discovery of benzenesulfonamide derivatives as potent PI3K/mTOR dual inhibitors with in vivo efficacies against hepatocellular carcinoma” (Bioorg Med Chem, 2016)
